# Measured values: ChEMBL document CHEMBL1149436, “New bicyclic cannabinoid receptor-1 (CB1-R) antagonists” (Bioorg Med Chem Lett, 2006)
# Activity calls are given as the source filed them. No cut-off for these calls is given here.
# System: not listed separately
# Assay: Half life in Beagle dog at 0.5 mg/kg, iv
# Format: ADME, organism-based, Canis lupus familiaris
# Set-up: dose 0.5 mg/kg, route intravenous
# Details: in vivo
# In short: (§1)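 Male beagle dogs, 0.5 mg/kg iv. Vehicle: 6.7% EtOH/60% CD/33.3% PEG 400 or Transcutol P, depending on compound; amorphous solid used for iv. Plasma levels by LC-MS/MS after protein precipitation.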
row,Compound,half-life
1,Cc1nc2c(-c3ccc(Cl)cc3)n(-c3ccccc3Cl)nc2c(=O)n1CC(F)(F)F,39 h
2,O=c1c2nn(-c3ccccc3Cl)c(-c3ccc(Cl)cc3)c2ncn1CC(F)(F)F,223 h

# System: Rattus norvegicus
# Assay: Anorectic activity assessed in a fasting-induced re-feeding model in Sprague-Dawley rat at 1 mg/kg, po relative to control
# Format: functional
# Details: not given
# In short: (§2)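 Male CD rats fasted overnight, dosed orally the next morning with suspension in 0.5% methylcellulose. Food returned 0.5 h after dosing; cumulative intake measured 1.5 h later, expressed as % change versus vehicle-treated controls.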
row,Compound,Activity
1,Cc1nc2c(-c3ccc(Cl)cc3)n(-c3ccccc3Cl)nc2c(=O)n1CC(F)(F)F,-35%
2,O=c1c2nn(-c3ccccc3Cl)c(-c3ccc(Cl)cc3)c2ncn1CC(F)(F)F,-32%

# System: not listed separately
# Assay: Volume of distribution in Sprague-Dawley rat at 1 mg/kg, iv
# Format: ADME, organism-based
# Set-up: dose 1 mg/kg, route intravenous
# Details: in vivo, read-out: Vdss
# In short: (§3)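 Male Sprague-Dawley rats, 1 mg/kg iv via jugular vein cannula, amorphous solid in 20% EtOH/80% CD or Transcutol P/CD depending on compound. Plasma levels by LC-MS/MS after protein precipitation.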
row,Compound,Vd
1,Cc1nc2c(-c3ccc(Cl)cc3)n(-c3ccccc3Cl)nc2c(=O)n1CC(F)(F)F,7.7 L/kg
2,O=c1c2nn(-c3ccccc3Cl)c(-c3ccc(Cl)cc3)c2ncn1CC(F)(F)F,9.2 L/kg

# System: not listed separately
# Assay: Half life in Sprague-Dawley rat at 1 mg/kg, iv
# Format: ADME, organism-based
# Set-up: dose 1 mg/kg, route intravenous
# Details: in vivo
# In short: as §3
row,Compound,half-life
1,Cc1nc2c(-c3ccc(Cl)cc3)n(-c3ccccc3Cl)nc2c(=O)n1CC(F)(F)F,4.7 h
2,O=c1c2nn(-c3ccccc3Cl)c(-c3ccc(Cl)cc3)c2ncn1CC(F)(F)F,2.6 h

# System: Rattus norvegicus
# Assay: Anorectic activity assessed in a fasting-induced re-feeding model in Sprague-Dawley rat at 0.3 mg/kg, po relative to control
# Format: functional
# Details: not given
# In short: as §2
row,Compound,Activity
1,O=c1c2nn(-c3ccccc3Cl)c(-c3ccc(Cl)cc3)c2ncn1CC(F)(F)F,-23%

# System: not listed separately
# Assay: Bioavailability in Sprague-Dawley rat at 1 mg/kg, iv
# Format: ADME, organism-based
# Details: in vivo
# In short: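 Male Sprague-Dawley rats: iv dosing 1 mg/kg via jugular cannula (20% EtOH/80% CD or Transcutol P/CD); oral dosing of crystalline solid in 0.5% methylcellulose. Plasma by LC-MS/MS after protein precipitation.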
row,Compound,bioavailability
1,Cc1nc2c(-c3ccc(Cl)cc3)n(-c3ccccc3Cl)nc2c(=O)n1CC(F)(F)F,7%
2,O=c1c2nn(-c3ccccc3Cl)c(-c3ccc(Cl)cc3)c2ncn1CC(F)(F)F,62%

# System: Rattus norvegicus
# Assay: Anorectic activity assessed in a fasting-induced re-feeding model in Sprague-Dawley rat at 10 mg/kg, po relative to control
# Format: functional
# Details: not given
# In short: as §2
row,Compound,Activity
1,Cc1nc2c(-c3ccc(Cl)cc3)n(-c3ccccc3Cl)nc2c(=O)n1CC(F)(F)F,-59%

# System: Mus musculus
# Assay: Ability to reverse CP-55940-stimulated responses in mice at 1 mg/kg, sc
# Format: functional, organism-based
# Set-up: dose 1 mg/kg
# Details: not given
# In short: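 Mouse challenge assay from the 'tetrad': reversal of CP-55940-stimulated analgesia and hypothermia, test agent given sc.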
row,Compound,Activity
1,Cc1nc2c(-c3ccc(Cl)cc3)n(-c3ccccc3Cl)nc2c(=O)n1CC(F)(F)F,Active
2,O=c1c2nn(-c3ccccc3Cl)c(-c3ccc(Cl)cc3)c2ncn1CC(F)(F)F,Active

# System: not listed separately
# Assay: Plasma clearance in Sprague-Dawley rat at 1 mg/kg, iv
# Format: ADME, organism-based
# Set-up: dose 1 mg/kg, route intravenous
# Details: not given
# In short: as §3
row,Compound,clearance
1,Cc1nc2c(-c3ccc(Cl)cc3)n(-c3ccccc3Cl)nc2c(=O)n1CC(F)(F)F,32 mL/min/kg
2,O=c1c2nn(-c3ccccc3Cl)c(-c3ccc(Cl)cc3)c2ncn1CC(F)(F)F,45 mL/min/kg

# System: Rattus norvegicus
# Assay: Anorectic activity assessed in a fasting-induced re-feeding model in Sprague-Dawley rat at 3 mg/kg, po relative to control
# Format: functional
# Details: not given
# In short: as §2
row,Compound,Activity
1,Cc1nc2c(-c3ccc(Cl)cc3)n(-c3ccccc3Cl)nc2c(=O)n1CC(F)(F)F,-42%
2,O=c1c2nn(-c3ccccc3Cl)c(-c3ccc(Cl)cc3)c2ncn1CC(F)(F)F,-78%

# Target: T1, Cannabinoid receptor 1 (Homo sapiens, UniProt P21554)
# T1 sequence (P21554 whole entry): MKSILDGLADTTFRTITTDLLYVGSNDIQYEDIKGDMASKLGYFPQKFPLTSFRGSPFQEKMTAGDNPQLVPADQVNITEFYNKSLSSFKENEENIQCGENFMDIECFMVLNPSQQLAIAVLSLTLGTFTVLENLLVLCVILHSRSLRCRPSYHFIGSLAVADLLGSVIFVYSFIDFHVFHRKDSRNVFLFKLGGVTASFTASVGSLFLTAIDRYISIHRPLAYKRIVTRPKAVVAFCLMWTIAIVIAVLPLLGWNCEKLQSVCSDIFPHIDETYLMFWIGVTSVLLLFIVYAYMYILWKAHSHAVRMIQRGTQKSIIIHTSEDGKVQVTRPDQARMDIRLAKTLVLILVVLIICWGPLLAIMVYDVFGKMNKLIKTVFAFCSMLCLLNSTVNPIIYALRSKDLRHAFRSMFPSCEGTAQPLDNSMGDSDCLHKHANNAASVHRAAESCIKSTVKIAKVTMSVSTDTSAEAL
# Assay: Functional activity at human CB1 receptor transfected in CHOK1 cells by [35SGTP]gammaS assay
# Format: cell-based, CHO-K1
# Details: not given
row,Compound,Ki
1,CCc1nc2c(-c3ccc(Cl)cc3)n(-c3ccccc3Cl)nc2c(=O)n1CC(F)(F)F,3 nM
2,O=c1c2nn(-c3ccccc3Cl)c(-c3ccc(Cl)cc3)c2cnn1CC(F)(F)F,4 nM
3,CC(C)c1nc2c(-c3ccc(Cl)cc3)n(-c3ccccc3Cl)nc2c(=O)n1CC(F)(F)F,13 nM
4,O=c1c2nc(-c3ccccc3Cl)n(-c3ccc(Cl)cc3)c2ncn1CC(F)(F)F,1 nM
5,O=c1c2nn(-c3ccccc3Cl)c(-c3ccc(Cl)cc3)c2ccn1CC(F)(F)F,1 nM
6,O=c1c2nn(-c3ccccc3Cl)c(-c3ccc(Cl)cc3)c2ncn1N1CCCCC1,20 nM

# System: not listed separately
# Assay: Volume of distribution in Beagle dog at 0.5 mg/kg, iv
# Format: ADME, organism-based, Canis lupus familiaris
# Set-up: dose 0.5 mg/kg, route intravenous
# Details: in vivo, read-out: Vdss
# In short: as §1
row,Compound,Vd
1,Cc1nc2c(-c3ccc(Cl)cc3)n(-c3ccccc3Cl)nc2c(=O)n1CC(F)(F)F,17 L/kg
2,O=c1c2nn(-c3ccccc3Cl)c(-c3ccc(Cl)cc3)c2ncn1CC(F)(F)F,10 L/kg

# System: not listed separately
# Assay: Plasma clearance in Beagle dog at 0.5 mg/kg, iv
# Format: ADME, organism-based, Canis lupus familiaris
# Set-up: dose 0.5 mg/kg, route intravenous
# Details: not given
# In short: as §1
row,Compound,clearance
1,Cc1nc2c(-c3ccc(Cl)cc3)n(-c3ccccc3Cl)nc2c(=O)n1CC(F)(F)F,10 mL/min/kg
2,O=c1c2nn(-c3ccccc3Cl)c(-c3ccc(Cl)cc3)c2ncn1CC(F)(F)F,0.54 mL/min/kg

# Target: T1, Cannabinoid receptor 1
# Assay: biochemical
# Format: cell-based, HEK293
# Details: not given
row,Compound,Ki
1,CCc1nc2c(-c3ccc(Cl)cc3)n(-c3ccccc3Cl)nc2c(=O)n1CC(F)(F)F,1 nM
2,O=c1c2nn(-c3ccc(Cl)cc3)c(-c3ccccc3Cl)c2ncn1CC(F)(F)F,28 nM
3,O=c1c2nn(-c3ccccc3Cl)c(-c3ccc(Cl)cc3)c2cnn1CC(F)(F)F,8 nM
4,O=c1c2nn(-c3ccccc3Cl)c(-c3ccc(Cl)cc3)c2ncn1C1CCCCC1,20 nM
5,CC(C)c1nc2c(-c3ccc(Cl)cc3)n(-c3ccccc3Cl)nc2c(=O)n1CC(F)(F)F,6 nM
6,CC(C)n1cnc2c(-c3ccc(Cl)cc3)n(-c3ccccc3Cl)nc2c1=O,21 nM
7,O=c1c2nc(-c3ccccc3Cl)n(-c3ccc(Cl)cc3)c2ncn1CC(F)(F)F,1 nM
8,O=c1c2nn(-c3ccc(Cl)cc3)c(-c3ccccc3Cl)c2ncn1C1CCCCC1,38 nM
9,O=c1c2nn(-c3ccccc3Cl)c(-c3ccc(Cl)cc3)c2ccn1CC(F)(F)F,1 nM
10,CCC(CC)n1cnc2c(-c3ccc(Cl)cc3)n(-c3ccccc3Cl)nc2c1=O,26 nM
11,O=c1c2nn(-c3ccccc3Cl)c(-c3ccc(Cl)cc3)c2ncn1N1CCCCC1,12 nM

# Target: Cannabinoid receptor 2 (Homo sapiens, UniProt P34972)
# Sequence (P34972 whole entry): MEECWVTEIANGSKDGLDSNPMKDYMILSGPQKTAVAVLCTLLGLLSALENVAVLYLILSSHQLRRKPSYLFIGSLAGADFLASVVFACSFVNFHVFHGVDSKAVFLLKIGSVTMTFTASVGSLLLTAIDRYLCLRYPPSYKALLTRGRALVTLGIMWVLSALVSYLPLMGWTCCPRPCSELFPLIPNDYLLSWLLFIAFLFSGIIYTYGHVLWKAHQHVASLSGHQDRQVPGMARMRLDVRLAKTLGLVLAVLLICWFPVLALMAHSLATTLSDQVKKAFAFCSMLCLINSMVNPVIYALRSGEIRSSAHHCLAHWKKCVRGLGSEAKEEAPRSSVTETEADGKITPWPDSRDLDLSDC
# Assay: Binding affinity to human CB2 receptor expressed in CHOK1 cells
# Format: cell-based, CHO-K1
# Details: not given
row,Compound,Ki
1,CCc1nc2c(-c3ccc(Cl)cc3)n(-c3ccccc3Cl)nc2c(=O)n1CC(F)(F)F,> 10000 nM
2,O=c1c2nn(-c3ccc(Cl)cc3)c(-c3ccccc3Cl)c2ncn1CC(F)(F)F,> 10000 nM
3,O=c1c2nn(-c3ccccc3Cl)c(-c3ccc(Cl)cc3)c2cnn1CC(F)(F)F,> 10000 nM
4,O=c1c2nn(-c3ccccc3Cl)c(-c3ccc(Cl)cc3)c2ncn1CCC(F)(F)F,> 10000 nM
5,CCCn1cnc2c(-c3ccc(Cl)cc3)n(-c3ccccc3Cl)nc2c1=O,> 10000 nM
6,O=c1c2nn(-c3ccccc3Cl)c(-c3ccc(Cl)cc3)c2ncn1C1CCCCC1,> 10000 nM
7,Cc1nc2c(-c3ccc(Cl)cc3)n(-c3ccccc3Cl)nc2c(=O)n1CC(F)(F)F,> 10000 nM
8,O=c1c2nn(-c3ccccc3Cl)c(-c3ccc(Cl)cc3)c2ncn1CC(F)(F)F,> 10000 nM
9,O=c1c2nn(-c3ccccc3Cl)c(-c3ccc(Cl)cc3)c2ncn1Cc1ccccc1,> 10000 nM
10,CCn1cnc2c(-c3ccc(Cl)cc3)n(-c3ccccc3Cl)nc2c1=O,> 10000 nM
11,CC(C)c1nc2c(-c3ccc(Cl)cc3)n(-c3ccccc3Cl)nc2c(=O)n1CC(F)(F)F,> 10000 nM
12,O=c1c2nn(-c3ccccc3Cl)c(-c3ccc(Cl)cc3)c2ncn1CCF,> 10000 nM
13,O=c1c2nc(-c3ccccc3Cl)n(-c3ccc(Cl)cc3)c2ncn1CC(F)(F)F,> 10000 nM
14,CC(F)(F)Cn1cnc2c(-c3ccc(Cl)cc3)n(-c3ccccc3Cl)nc2c1=O,> 10000 nM
15,O=c1c2nn(-c3ccc(Cl)cc3)c(-c3ccccc3Cl)c2ncn1C1CCCCC1,> 10000 nM
16,O=c1c2nn(-c3ccccc3Cl)c(-c3ccc(Cl)cc3)c2ccn1CC(F)(F)F,> 10000 nM
17,O=c1c2nn(-c3ccccc3Cl)c(-c3ccc(Cl)cc3)c2ncn1N1CCCCC1,> 10000 nM
18,O=c1c2nn(-c3ccccc3Cl)c(-c3ccc(Cl)cc3)c2ncn1CC(F)F,> 10000 nM
